Laboratory results reported in ChEMBL document CHEMBL1255541, “Novel indoline-1- or 3,4-dihydroquinoline-1(2H)-substituted carbothiohydrazides as TPO receptor agonists” (Bioorg Med Chem Lett, 2010).

Tests used:
Thrombopoietin receptor = biological target: T1, Thrombopoietin receptor (Homo sapiens, UniProt P40238); assay: Agonist activity at human TPOR expressed
T1 sequence (P40238 whole entry): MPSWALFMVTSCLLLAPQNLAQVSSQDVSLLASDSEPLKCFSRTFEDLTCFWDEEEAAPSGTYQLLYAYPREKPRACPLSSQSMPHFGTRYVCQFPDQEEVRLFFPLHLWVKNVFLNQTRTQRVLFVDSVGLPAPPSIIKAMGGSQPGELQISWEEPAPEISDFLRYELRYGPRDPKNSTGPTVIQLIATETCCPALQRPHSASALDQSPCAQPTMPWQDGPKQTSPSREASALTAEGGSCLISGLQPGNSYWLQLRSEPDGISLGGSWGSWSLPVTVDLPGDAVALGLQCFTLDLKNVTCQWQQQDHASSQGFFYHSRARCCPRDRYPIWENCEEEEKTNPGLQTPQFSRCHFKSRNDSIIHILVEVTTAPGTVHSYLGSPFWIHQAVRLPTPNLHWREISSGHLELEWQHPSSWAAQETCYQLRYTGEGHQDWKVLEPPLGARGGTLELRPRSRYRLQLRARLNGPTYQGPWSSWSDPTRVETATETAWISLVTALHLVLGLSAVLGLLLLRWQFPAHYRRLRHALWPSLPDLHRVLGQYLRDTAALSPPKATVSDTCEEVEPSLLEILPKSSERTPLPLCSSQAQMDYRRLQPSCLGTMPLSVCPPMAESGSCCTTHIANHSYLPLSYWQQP

[1] = biological target: T2, Thrombopoietin receptor (Homo sapiens) (UniProt P40238); assay: Agonist activity at human TPOR expressed in mouse BaF3 cells at 300 nM
T2 sequence (whole entry): T1 sequence (P40238 whole entry)

[2] = biological target: T2, Thrombopoietin receptor (Homo sapiens); assay: Agonist activity at human TPOR expressed in mouse BaF3 cells at 150 nM
[3] = Half life in rat at 5 mg/kg, po; type: ADME, organism-based; set-up: dose 5 mg/kg, route oral; details: in vivo
Procedure, shortened: (§1)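 Test substances given as ethanolamine salts, orally at 5 mg/kg to rats. Plasma concentration–time profiles were used to derive apparent total plasma clearance (CLz/F), half-life, AUC0–t and peak plasma concentration (Cmax). Values are reported as mean ± spread.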

[4] = Cmax in rat at 5 mg/kg, po; type: ADME, organism-based; set-up: dose 5 mg/kg, route oral; details: in vivo
Procedure, shortened: as §1

[5] = Apparent total plasma clearance in rat at 5 mg/kg, po; type: ADME, organism-based; set-up: dose 5 mg/kg, route oral; details: read-out: CLt/F (converted)
Procedure, shortened: as §1

[6] = AUC (0 to t) in rat at 5 mg/kg, po; type: ADME, organism-based; set-up: dose 5 mg/kg, route oral; details: plasma
Procedure, shortened: as §1

EC50 (Thrombopoietin receptor)	% activity vs 10 ng/ml TPO [1]	% activity vs 10 ng/ml TPO [2]	Compound	other results
0.031 µM			CC1=NN(c2ccc(C)c(C)c2)C(=O)/C1=C(/C)NNC(=S)N1CCc2cc(C(=O)N3CCOCC3)ccc21	
	122%	78.1%	C/C(NNC(=S)N1CCc2cc(C(=O)O)ccc21)=C1/C(=O)N(c2ccc(C)cc2)c2ccc(F)cc21	
0.006 µM			CC1=NN(c2ccc(C)c(C)c2)C(=O)/C1=C(/C)NNC(=S)N1CCc2cc(C(=O)O)ccc21	
	138%	72.4%	C/C(NNC(=S)N1CCc2cc(C(=O)O)ccc21)=C1/C(=O)N(c2ccc(C)c(C)c2)c2ccccc21	
0.064 µM			CC1=NN(c2ccc(C)c(C)c2)C(=O)/C1=C(/C)NNC(=S)N1CCCc2cc(C(=O)O)ccc21	
0.035 µM			CC1=NN(c2ccc3c(c2)CCC3)C(=O)/C1=C(/C)NNC(=S)N1CCCc2cc(C(=O)O)ccc21	
0.046 µM			CC1=NN(c2ccc3c(c2)CCC3)C(=O)/C1=C(/C)NNC(=O)N1CCc2cc(C(=O)O)ccc21	half-life [3]: 1.48 h; Cmax [4]: 3.55 µg/mL; CL/F [5]: 1.23 L/h/kg; AUC(0-t) [6]: 4.46 µg·h/mL
0.026 µM			CCNC(=O)c1ccc2c(c1)CCN2C(=S)NN/C(C)=C1\C(=O)N(c2ccc(C)c(C)c2)N=C1C	
	101%	47.3%	C/C(NNC(=S)N1CCCc2cc(C(=O)O)ccc21)=C1/C(=O)N(c2ccc(C)cc2)c2ccccc21	
0.003 µM			CC1=NN(c2ccc3c(c2)CCC3)C(=O)/C1=C(/C)NNC(=S)N1CCc2cc(C(=O)O)ccc21	
0.042 µM			CC1=NN(c2ccc(C)c(C)c2)C(=O)/C1=C(/C)NNC(=O)N1CCc2cc(C(=O)O)ccc21	half-life [3]: 1.86 h; Cmax [4]: 0.859 µg/mL; CL/F [5]: 6.78 L/h/kg; AUC(0-t) [6]: 0.923 µg·h/mL
	10.6%	3.2%	C/C(NNC(=S)N1CCc2cc(C(=O)O)ccc21)=C1/C(=O)N(c2ccc3c(c2)CCC3)c2ccc(F)cc21	
	33.4%	30.9%	C/C(NNC(=S)N1CCCc2cc(C(=O)O)ccc21)=C1/C(=O)N(c2ccc(C)c(C)c2)c2ccccc21	
	75.8%	14.3%	C/C(NNC(=S)N1CCc2cc(C(=O)O)ccc21)=C1/C(=O)N(c2ccc3c(c2)CCC3)c2ccccc21	
0.022 µM			CNC(=O)c1ccc2c(c1)CCN2C(=S)NN/C(C)=C1\C(=O)N(c2ccc(C)c(C)c2)N=C1C	
	107%	47.8%	C/C(NNC(=S)N1CCc2cc(C(=O)O)ccc21)=C1/C(=O)N(c2ccc(C)cc2)c2ccccc21	
